IDH1 mut inh – inhibitors of IDH1 R132H reductase, primary screen, biochemical, plate reader, single point; diaphorase/resazurin fluorescence, 60 min; inhibition, % at 10 µM; Isocitrate dehydrogenase [NADP] cytoplasmic (Homo sapiens), O75874; 70,000 tested, 0.18% active; AID 624101, 2012; in the data active = inhibition above about 34%; inconclusive = no clear call, values can overlap the other calls; inactive = below about 11%;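 also: 0% = DMSO and 100% = no enzyme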
KDM4C inh – inhibitors of GASC-1 (KDM4C) histone demethylase, primary screen, biochemical, single concentration HTS; inhibition, % at 12.5 µM; GST-KDM4C 2-372, H3K9me3 peptide, LANCE TR-FRET; 96,000 tested, 0.15% active; Lysine-specific demethylase 4C (Homo sapiens), Q9H3R0;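 active = mean replicate inhibition above about 25%, with at least 55% of replicates also reaching it, limit read from the data, passing the limit was not always enough; inconclusive = only one of those two conditions met; inactive = neither condition met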
Target sequence (Q9H3R0 2-372 limits assumed): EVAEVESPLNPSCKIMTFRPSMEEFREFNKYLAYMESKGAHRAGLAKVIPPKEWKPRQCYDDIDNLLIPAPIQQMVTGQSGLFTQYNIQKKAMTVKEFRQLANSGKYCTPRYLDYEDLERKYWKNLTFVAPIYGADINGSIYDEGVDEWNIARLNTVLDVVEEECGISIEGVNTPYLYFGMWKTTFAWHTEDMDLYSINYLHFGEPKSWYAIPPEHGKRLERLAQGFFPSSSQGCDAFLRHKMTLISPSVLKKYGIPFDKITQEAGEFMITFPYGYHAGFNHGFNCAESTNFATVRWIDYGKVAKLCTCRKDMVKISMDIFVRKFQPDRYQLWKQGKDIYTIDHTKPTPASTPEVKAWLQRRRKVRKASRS
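Material: GST-tagged GASC-1 (JMJD2C) catalytic fragment, aa 2-372. Input: enzyme final amount 10 nM. Medium: HEPES buffer, pH 7.5, plus ascorbate. Reagent: H3K9me3 peptide substrate, Fe(II), 2-oxoglutarate. Doses: single dose. Times: reaction 30 min RT, detection step 1 h RT. Measured by: LANCE TR-FRET. Evaluation: Fall in 671/618 emission ratio as inhibition.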
* = called active by the depositor; ? = inconclusive; / = no result shown. This is one part of a sample in which hits are shown more often than they occur.

SMILES | IDH1 mut inh | KDM4C inh
C/C=C/c1ccc2c(c1)O[C@H](CN(C)Cc1ccncc1)[C@@H](C)CN([C@H](C)CO)S2(=O)=O | 42* | 1
COc1ccc(Cl)cc1Nc1nc(N)nc(-c2cc3ccccc3o2)n1 | 0 | /
O=C(CN1CCOCC1)N[C@H]1CC[C@@H](CCNC(=O)Nc2cc(F)ccc2F)O[C@@H]1CO | 0 | 2
COCCNC(=O)C[C@H]1C[C@@H]2c3cc(NC(=O)c4ccc5c(c4)OCO5)ccc3O[C@@H]2[C@@H](CO)O1 | -3 | 1
O=C(CN1CCOCC1)N[C@@H]1CC[C@H](CCNC(=O)Nc2cc(F)ccc2F)O[C@H]1CO | 12 | 31*
O=C(NC(=S)c1c(-c2ccccc2)cc2ccccn12)c1ccccc1 | 0 | /
CCn1c(SCC(=O)Nc2ccc(Br)cc2F)nnc1-c1ccccc1Cl | 0 | /
COCCNC(=O)C[C@@H]1C[C@@H]2c3cc(N(C)C)ccc3O[C@@H]2[C@H](CO)O1 | -2 | ?
CN(C)c1ccc2c(c1)[C@@H]1C[C@@H](CC(=O)N3CCOCC3)O[C@@H](CO)[C@@H]1O2 | -17 | 44*
Cc1ccccc1NC(=O)Cn1cnc2sc(C)c(C)c2c1=O | 0 | /
COCCNC(=O)C[C@H]1C[C@@H]2c3cc(N(C)C)ccc3O[C@@H]2[C@H](CO)O1 | -2 | 17
COc1ccc(C#Cc2cnc3c(c2)C(=O)N([C@H](C)CO)C[C@@H](C)[C@H](CN(C)C)O3)cc1 | 0 | -1
COc1ccc(C#Cc2cnc3c(c2)C(=O)N([C@H](C)CO)C[C@H](C)[C@H](CN(C)C)O3)cc1OC | -1 | 29*
COc1ccc(Cl)cc1N(CC(=O)Nc1ccccc1Br)S(C)(=O)=O | 0 | /
COc1ccc(C#Cc2cnc3c(c2)C(=O)N([C@@H](C)CO)C[C@H](C)[C@H](CN(C)C)O3)cc1 | 0 | 28*
Cc1nc(SCC(=O)Nc2oc(-c3ccccc3)c(-c3ccccc3)c2C#N)nc2c1CCCC2 | 0 | /
O=C(CN1CCOCC1)NCC[C@@H]1CC[C@H](NC(=O)Nc2ccc(F)cc2)[C@H](CO)O1 | 0 | 0
O=C(N[C@@H]1CC[C@@H](CCNS(=O)(=O)Cc2ccccc2)O[C@@H]1CO)c1ccc2c(c1)OCO2 | 0 | -1
COc1ccccc1S(=O)(=O)N[C@H]1CC[C@H](CCNC(=O)C2CCCC2)O[C@H]1CO | ? | 50*
COc1ccc(S(=O)(=O)Nc2ccc3c(c2)[C@H]2C[C@@H](CC(=O)NCC4CC4)O[C@H](CO)[C@H]2O3)cc1 | 74* | 44*
Cc1cc(-c2ccc(N=Nc3cc(S(=O)(=O)O)c4ccccc4c3N)c(C)c2)ccc1N=Nc1cc(S(=O)(=O)O)c2ccccc2c1N | 43* | /
Cc1sc(NC(=O)c2cnccn2)c(C(N)=O)c1-c1ccccc1 | 0 | /
COCc1cn(CC[C@@H]2CC[C@@H](NC(=O)Nc3ccc(OC)cc3)[C@H](CO)O2)nn1 | 0 | -1
CO[C@H]1CN(C)C(=O)c2ccc(NS(=O)(=O)c3cccc(Cl)c3)cc2OC[C@@H](C)NC[C@H]1C | 72* | 43*
C[C@@H]1CN([C@@H](C)CO)S(=O)(=O)c2ccc(C3=CCCCC3)cc2O[C@H]1CN(C)C(=O)Cc1ccncc1 | 58* | -1
SMILES | IDH1 mut inh | KDM4C inh
O=C(Cn1cnc2scc(-c3ccccc3)c2c1=O)Nc1ccc(Oc2ccccc2)cc1 | 0 | /
COc1ccc(C(=O)Nc2ccccc2)cc1S(=O)(=O)Nc1cccnc1 | 0 | /
Cc1ccc(NC(=O)COc2ccc3cc(-c4ccc(F)cc4)c(=O)oc3c2)cc1 | 1 | /
C[C@H]1CN([C@@H](C)CO)C(=O)c2cc(C#CCc3ccccc3)cnc2O[C@@H]1CN(C)Cc1ccc(C(=O)O)cc1 | 35* | 4
Cc1ccccc1S(=O)(=O)NCC[C@H]1CC[C@H](NC(=O)C2CCCCC2)[C@H](CO)O1 | 88* | 82*
C/C=C/c1ccc2c(c1)O[C@@H](CN(C)C(=O)Cc1cccnc1)[C@H](C)CN([C@@H](C)CO)S2(=O)=O | 46* | 6
Cc1noc(C)c1S(=O)(=O)N(C)C[C@H]1Oc2ccc(NS(=O)(=O)c3ccccc3)cc2CC(=O)N([C@@H](C)CO)C[C@@H]1C | -1 | 1
COc1ccc(OC)c(NC(=O)CN(c2ccc(F)c(Cl)c2)S(C)(=O)=O)c1 | 0 | /
COc1cc(O)c2c(c1C)C(C)C(O)(CO)OC2=O (stereo unspecified) | 0 | /
N#CCCN(Cc1ccco1)S(=O)(=O)c1ccccc1 | 0 | /
COC(=O)c1cc(C)sc1NC(=S)Nc1cnn(C)c1C(N)=O | 1 | /
CN1C(=O)c2cc(NC(=O)C3CC3)ccc2OC[C@@H]2O[C@@H](CC(=O)O)CC[C@@H]21 | / | 1
